Laboratory results: ChEMBL document CHEMBL3992558, “Benzimidazole inhibitors from the Niclosamide chemotype inhibit Wnt/β-catenin signaling with selectivity over effects on ATP homeostasis” (Bioorg Med Chem, 2017)
One block for each molecule: values may come before it. The source made the active and inactive calls. The rule behind the calls is not given here.

What was measured:
Homo sapiens [1] = organism: Homo sapiens; test: Inhibition of Wnt/beta-catenin signaling (unknown origin) expressed in HEK293 cells assessed as inhibition of Wnt3A-stimulated beta-catenin response transcription at 0.16 uM after 6 hrs by TOPflash dual luciferase reporter gene assay relative to control; assay type: cell-based
How it was run: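 TOPFlash/Renilla stable HEK293 cells were split from the same batch as parallel ATP assay plates, attached overnight, then treated 6 h with compound in Wnt-3A conditioned medium. Dual-luciferase read-out was taken relative to the DMSO control. Three separate experiments used different cell batches.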

Homo sapiens [2] = organism: Homo sapiens; test: Inhibition of Wnt/beta-catenin signaling in human HCT116 cells assessed as downregulation of cytosolic Axin2 protein expression at 5 uM after 18 hrs by Western blot method; assay type: cell-based
How it was run: (§1)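 HCT-116 (McCoy's 5A) or SW480 (MEM) cells, each with 10% FBS, were grown 48 h on poly-D-lysine-coated wells to 60–80% confluency. Fresh medium with compound or DMSO (0.1% final) was added for 18 h. Cytosolic fractions (β-catenin, Axin2) were isolated with hypotonic buffer, or whole cells were lysed in Laemmli buffer (c-Myc, Cyclin D1, Survivin). Immunoblots used β-actin as loading control.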

Homo sapiens [3] = organism: Homo sapiens; test: Inhibition of Wnt/beta-catenin signaling in human HCT116 cells assessed as downregulation of cytosolic beta-catenin protein expression at 5 uM after 18 hrs by Western blot method; assay type: cell-based; how it was run: as §1
HCT-116 [4] = test: Effect on ATP homeostasis in human HCT116 cells assessed as reduction in ATP level after 3 hrs in absence of glucose by ATP bioluminescent assay; assay type: ADME, cell-based; conditions: for IC50: Homo sapiens, HCT-116, 3 h; for Activity: human, hct-116, 3 h
How it was run: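 HCT-116 cells attached overnight on poly-D-lysine plates in McCoy's 5A/10% FBS, then switched to glucose-free DMEM with 2mM sodium pyruvate and 2mM L-glutamine containing compound (0.1% final DMSO). After 3 h at 37°C, 5% CO2, cells were lysed in Somatic Cell ATP Releasing Reagent and ATP was read by luciferase bioluminescence, normalized to DMSO control.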

Homo sapiens [5] = organism: Homo sapiens; test: Inhibition of Wnt/beta-catenin signaling in human SW480 cells assessed as downregulation of cytosolic Axin2 protein expression at 5 uM after 18 hrs by Western blot method; assay type: cell-based; how it was run: as §1
Homo sapiens [6] = organism: Homo sapiens; test: Inhibition of Wnt/beta-catenin signaling in human SW480 cells assessed as downregulation of Cyclin D1 protein expression at 5 uM after 18 hrs by Western blot method; assay type: cell-based; how it was run: as §1
Homo sapiens [7] = organism: Homo sapiens; test: Inhibition of Wnt/beta-catenin signaling in human SW480 cells assessed as downregulation of survivin protein expression at 5 uM after 18 hrs by Western blot method; assay type: cell-based; how it was run: as §1
HCT-116 [8] = test: Effect on ATP homeostasis in human HCT116 cells assessed as reduction in ATP level at 0.5 to 2 uM after 3 hrs in glucose supplemented media by ATP bioluminescent assay; assay type: ADME, cell-based; conditions: hct-116, 3 h
How it was run: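 HCT-116 cells attached overnight on poly-D-lysine plates, then treated 3 h at 37°C in DMEM with 2mM sodium pyruvate, 2mM L-glutamine and 5mM glucose (0.1% final DMSO). ATP was read by luciferase bioluminescence after lysis with Somatic Cell ATP Releasing Reagent, normalized to DMSO control.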

Homo sapiens [9] = organism: Homo sapiens; test: Inhibition of Wnt/beta-catenin signaling in human SW480 cells assessed as downregulation of cytosolic beta-catenin protein expression at 5 uM after 18 hrs by Western blot method; assay type: cell-based; how it was run: as §1
Homo sapiens [10] = organism: Homo sapiens; test: Inhibition of Wnt/beta-catenin signaling in human SW480 cells assessed as downregulation of c-Myc protein expression at 5 uM after 18 hrs by Western blot method; assay type: cell-based; how it was run: as §1
Homo sapiens [11] = organism: Homo sapiens; test: (§2) Inhibition of Wnt/beta-catenin signaling (unknown origin) expressed in HEK293 cells assessed as inhibition of Wnt3A-stimulated beta-catenin response transcription after 6 hrs by TOPflash dual luciferase reporter gene assay; assay type: cell-based
How it was run: (§3)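 HEK293 cells stably carrying p8xTOPFlash and Renilla pRL-TK were seeded at confluency and given Wnt-3A conditioned medium (from L Wnt-3A cells) containing compound, 0.04–10 μM, or DMSO for 6 h. Lysates were read by dual-luciferase assay. The DMSO/Wnt3A signal was set as 100%, and curves were fit (mean ± SEM, n ≥ 3). Percent inhibition at 10 μM was reported where no IC50 could be fitted.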

[12] = as §2; assay type: cell-based; conditions: Homo sapiens, HEK293, 6 h; how it was run: as §3
HEK293 (Homo sapiens) = test: Effect on ATP homeostasis in human HEK293 cells assessed as reduction in ATP level after 3 hrs in absence of glucose by ATP bioluminescent assay; conditions: HEK293, 3 h
HCT-116 [13] = test: Effect on ATP homeostasis in human HCT116 cells assessed as reduction in ATP level at 0.16 uM after 3 hrs in absence of glucose by ATP bioluminescent assay; assay type: ADME, cell-based; set-up: scale not given: the % may be the effect or the level left; conditions: hct-116, 3 h
Homo sapiens [14] = organism: Homo sapiens; test: Inhibition of Wnt/beta-catenin signaling in human HCT116 cells assessed as downregulation of Cyclin D1 protein expression at 5 uM after 18 hrs by Western blot method; assay type: cell-based; how it was run: as §1
Homo sapiens [15] = organism: Homo sapiens; test: Inhibition of Wnt/beta-catenin signaling in human U2OS cells expressing GFP-fused Fzd1 assessed as GFP-Fzd1 internalization by measuring number of punctate formed at 12.5 uM after 6 hrs by confocal microscopic method; assay type: cell-based
How it was run: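 U2OS cells stably expressing Frizzled1-GFP were plated in confocal dishes for 24 h, then treated with 12.5 μM compound in DMSO or DMSO for 6 h at 37°C and fixed in 4% paraformaldehyde. Confocal images (488-nm excitation) were read twice, blinded, and punctate was scored versus control on a 0–5 scale (0, 1, 3, 5).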

Homo sapiens [16] = organism: Homo sapiens; test: Inhibition of Wnt/beta-catenin signaling in human HCT116 cells assessed as downregulation of c-Myc protein expression at 5 uM after 18 hrs by Western blot method; assay type: cell-based; how it was run: as §1
Homo sapiens [17] = organism: Homo sapiens; test: Inhibition of Wnt/beta-catenin signaling in human HCT116 cells assessed as downregulation of survivin protein expression at 5 uM after 18 hrs by Western blot method; assay type: cell-based; how it was run: as §1
HCT-116 [18] = test: Effect on ATP homeostasis in human HCT116 cells assessed as reduction in ATP level at 2 uM after 3 hrs in glucose supplemented media by ATP bioluminescent assay; conditions: hct-116, 3 h
Homo sapiens [19] = organism: Homo sapiens; test: Inhibition of Wnt/beta-catenin signaling (unknown origin) expressed in HEK293 cells assessed as inhibition of Wnt3A-stimulated beta-catenin response transcription at 10 uM after 6 hrs by TOPflash dual luciferase reporter gene assay relative to control; assay type: cell-based; how it was run: as §3

IC50 (HCT-116 [4]): 250 nM
Activity (HCT-116 [4]): Dose-dependent effect
IC50 [12]: 120 to 280 nM
Activity (HCT-116 [13]): > 80%
SMILES: O=C(Nc1ccc([N+](=O)[O-])cc1Cl)c1cc(Cl)ccc1O [NICLOSAMIDE]
inhibition (Homo sapiens [1]): 40 to 50%
inhibition (Homo sapiens [2]): Active
inhibition (Homo sapiens [3]): Active
inhibition (Homo sapiens [5]): Active
inhibition (Homo sapiens [6]): Active
inhibition (Homo sapiens [7]): Active
Activity (HCT-116 [8]): Toxic
inhibition (Homo sapiens [9]): Active
inhibition (Homo sapiens [10]): Active
inhibition (Homo sapiens [11]): Dose-dependent effect
EC50 (HEK293 (Homo sapiens)): 56 nM
inhibition (Homo sapiens [14]): Active
Activity (Homo sapiens [15]): 5
inhibition (Homo sapiens [16]): Active
inhibition (Homo sapiens [17]): Active

SMILES: CCCCCC[C@H]1C(=O)O[C@H](C)[C@H](NC(=O)c2cccc(NC=O)c2O)C(=O)O[C@@H](C)[C@@H]1OC(=O)CC(C)C [ANTIMYCIN A]
Activity (HCT-116 [18]): Toxic

SMILES: Cc1ccc(S(=O)(=O)Nc2ccccc2-c2nc3cc([N+](=O)[O-])ccc3[nH]2)cc1
inhibition (Homo sapiens [19]): 53%
Activity (Homo sapiens [15]): 0

IC50 [12]: 7650 nM
SMILES: Oc1ccc(Cl)cc1-c1nc2cc(F)ccc2[nH]1
Activity (Homo sapiens [15]): 0

IC50 [12]: 3200 nM
SMILES: Cc1ccc(S(=O)(=O)Nc2ccc(Cl)cc2-c2nc3cc(C(F)(F)F)ccc3[nH]2)cc1
Activity (Homo sapiens [15]): 0

Activity (HCT-116 [4]): Dose-dependent effect
IC50 [12]: 230 to 270 nM
SMILES: Oc1ccc(Cl)cc1-c1nc2cc(C(F)(F)F)ccc2[nH]1
inhibition (Homo sapiens [1]): 40 to 50%
inhibition (Homo sapiens [2]): Active
inhibition (Homo sapiens [3]): Active
inhibition (Homo sapiens [5]): Active
inhibition (Homo sapiens [6]): Active
inhibition (Homo sapiens [7]): Active
Activity (HCT-116 [8]): Non-Toxic
inhibition (Homo sapiens [9]): Active
inhibition (Homo sapiens [10]): Active
inhibition (Homo sapiens [11]): Dose-dependent effect
EC50 (HEK293 (Homo sapiens)): ≥ 5000 nM
Activity (HCT-116 [13]): Non-Toxic
inhibition (Homo sapiens [14]): Active
Activity (Homo sapiens [15]): 3
inhibition (Homo sapiens [16]): Active
inhibition (Homo sapiens [17]): Active

SMILES: CS(=O)(=O)Nc1ccccc1-c1nc2cc(C(F)(F)F)ccc2[nH]1
inhibition (Homo sapiens [19]): 74%
Activity (Homo sapiens [15]): 0

IC50 [12]: 1270 nM
SMILES: COc1ccc2[nH]c(-c3cc(Cl)ccc3O)nc2c1
Activity (Homo sapiens [15]): 0

SMILES: CC[C@H]1/C=C/C=C/C[C@@H](C)[C@H](O)[C@@](C)(O)C(=O)[C@@H](C)[C@H](O)[C@@H](C)C(=O)[C@@H](C)[C@H](O)[C@@H](C)/C=C/C(=O)O[C@@H]2[C@H](C)[C@H](CC1)O[C@]1(CC[C@H](C)[C@H](C[C@@H](C)O)O1)[C@H]2C [OLIGOMYCIN]
Activity (HCT-116 [18]): Toxic

SMILES: O=S(=O)(Nc1ccccc1-c1nc2cc(C(F)(F)F)ccc2[nH]1)c1c(F)cccc1F
inhibition (Homo sapiens [19]): 8%
Activity (Homo sapiens [15]): 0

IC50 (HCT-116 [4]): < 250 nM
IC50 [12]: 1500 nM
SMILES: Cc1ccc(S(=O)(=O)Nc2ccc(Cl)cc2C(=O)Nc2ccc([N+](=O)[O-])cc2Cl)cc1
Activity (Homo sapiens [15]): 3

IC50 [12]: 4440 nM
SMILES: O=[N+]([O-])c1ccc2nc(-c3ccccc3O)[nH]c2c1
Activity (Homo sapiens [15]): 0
